Laboratory results published in ChEMBL document CHEMBL4622933, “Targeting the TS dimer interface in bifunctional Cryptosporidium hominis TS-DHFR from parasitic protozoa: Virtual screening identifies novel TS allosteric inhibitors” (Bioorg Med Chem Lett, 2020).
The source made the active and inactive calls. The calls are words filed in the database; no cut-off is given here.

Columns and labels:
Cryptosporidium hominis [1] = experiment: Inhibition of Cryptosporidium hominis thymidylate synthase assessed as H2F formation at 500 uM preincubated for 30 mins followed by addition of radiolabelled CH2H4F and dUMP by HPLC-coupled flow scintillation analysis relative to control
In short: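 Bifunctional C. hominis TS-DHFR is preincubated with compound for 30 min, then dUMP and radiolabelled CH2H4F are added to start the reaction. TS turnover of CH2H4F to H2F is followed by HPLC with radioactivity flow detection, and results are expressed as % inhibition.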

[2] = Inhibition of Cryptosporidium hominis thymidylate synthase assessed as H2F formation preincubated for 30 mins followed by addition of radiolabelled CH2H4F and inactive dUMP by HPLC-coupled flow scintillation analysis
Cryptosporidium hominis [3] = experiment: Inhibition of Cryptosporidium hominis dihydrofolate reductase assessed as H4F formation at 500 uM preincubated for 30 mins followed by addition of radiolabelled H2F and dUMP by HPLC-coupled flow scintillation analysis relative to control
In short: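 DHFR activity of bifunctional C. hominis TS-DHFR uses a radiometric assay. Conversion of radiolabelled H2F to H4F is followed by HPLC, and % inhibition is reported. The assay is run as a counter-screen for compound aggregation and nonspecific effects.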

[4] = Inhibition of Cryptosporidium hominis thymidylate synthase assessed as H2F formation preincubated for 30 mins followed by addition of radiolabelled CH2H4F and active dUMP by HPLC-coupled flow scintillation analysis
[5] = Selectivity index, ratio of inhibition of human TS to inhibition of Cryptosporidium hominis thymidylate synthase-dihydrofolate reductase
[6] = molecular target: Thymidylate synthase (TS) (Homo sapiens, UniProt P04818); experiment: Inhibition of human TS at 500 uM relative to control; conditions: human thymidylate synthase enzyme (single protein)
In short: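 Human TS enzyme is incubated with compound in the absence of dUMP, then TS activity is measured.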

Sequence of Thymidylate synthase (TS) (P04818 whole entry): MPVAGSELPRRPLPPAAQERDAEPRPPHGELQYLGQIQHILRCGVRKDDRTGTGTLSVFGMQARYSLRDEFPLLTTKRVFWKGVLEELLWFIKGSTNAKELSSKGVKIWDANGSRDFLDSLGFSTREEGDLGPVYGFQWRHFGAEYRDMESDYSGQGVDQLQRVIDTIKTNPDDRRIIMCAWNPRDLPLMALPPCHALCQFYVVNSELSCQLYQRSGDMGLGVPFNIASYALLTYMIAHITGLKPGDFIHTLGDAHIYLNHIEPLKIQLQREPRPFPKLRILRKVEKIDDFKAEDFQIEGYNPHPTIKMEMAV

SMILES: CC(C)(CC(=O)O)CC(=O)NCc1c(Cl)cccc1Oc1ccccc1
- inhibition (Cryptosporidium hominis [1]): inactive

SMILES: COc1cc(C(=O)O)ccc1OCC(O)CNCc1ccc2c(c1)OCO2 (centres undefined)
- inhibition (Cryptosporidium hominis [1]): < 5%

SMILES: COc1ccccc1OCC(O)CNCc1ccc2c(c1)OCO2 (centres undefined)
- inhibition (Cryptosporidium hominis [1]): < 5%

SMILES: CCOC(=O)CNC(=O)CSc1nc2ccccc2c(=O)[nH]1
- inhibition (Cryptosporidium hominis [1]): inactive

SMILES: Cc1ccc(OCC(O)CNCc2ccc3c(c2)OCO3)cc1C (centres undefined)
- inhibition (Cryptosporidium hominis [1]): 55%

SMILES: OC(CNCc1ccc2c(c1)OCO2)COc1ccc(F)cc1 (centres undefined)
- inhibition (Cryptosporidium hominis [1]): 7%

SMILES: Cc1cc(Cl)cc(Br)c1OCC(O)CNCc1ccc2c(c1)OCO2 (centres undefined)
- inhibition (Cryptosporidium hominis [1]): 83%
- IC50 [2]: 172 µM
- inhibition (Cryptosporidium hominis [3]): 19%
- IC50 [4]: 304 µM
- Ratio [5]: 2
- inhibition at 500 µM [6]: 50%

SMILES: COc1ccc(Cn2c(=O)c3[nH]cnc3n(-c3cccc([S+](C)[O-])c3)c2=O)cc1 (centres undefined)
- inhibition (Cryptosporidium hominis [1]): < 5%

SMILES: OC(CNCc1ccc2c(c1)OCO2)CSc1ccccc1 (centres undefined)
- inhibition (Cryptosporidium hominis [1]): 34%

SMILES: O=C(O)CCC(=O)Nc1ccc(S(=O)(=O)Nc2ccc(C(F)(F)F)cc2)cc1
- inhibition (Cryptosporidium hominis [1]): inactive

SMILES: COc1cc(C(C)=O)ccc1OCC(O)CNCc1ccc2c(c1)OCO2 (centres undefined)
- inhibition (Cryptosporidium hominis [1]): 20%

SMILES: OC(CNCc1ccc2c(c1)OCO2)COc1ccc(-c2ccccc2)cc1 (centres undefined)
- inhibition (Cryptosporidium hominis [1]): 87%
- inhibition (Cryptosporidium hominis [3]): 26%

SMILES: OC(CNCc1ccc2c(c1)OCO2)COc1ccc(-c2csnn2)cc1 (centres undefined)
- inhibition (Cryptosporidium hominis [1]): 76%
- inhibition (Cryptosporidium hominis [3]): 6%

SMILES: CCCCNC1N=C(c2ccccc2)c2ccccc2N(C)C1=O (centres undefined)
- inhibition (Cryptosporidium hominis [1]): 15%

SMILES: Cc1ccccc1-n1c(=O)n(Cc2ccc(C(=O)O)cc2)c(=O)c2[nH]cnc21
- inhibition (Cryptosporidium hominis [1]): < 5%

SMILES: OC(CNCc1ccc2c(c1)OCO2)COc1ccc(Br)cc1 (centres undefined)
- inhibition (Cryptosporidium hominis [1]): 26%

SMILES: COc1cc(NC(=O)NCc2cccnc2)cc(C(F)(F)F)c1
- inhibition (Cryptosporidium hominis [1]): 46%

SMILES: Cc1ccc(C)c(OCC(O)CNCc2ccc3c(c2)OCO3)c1C (centres undefined)
- inhibition (Cryptosporidium hominis [1]): 48%

SMILES: CC(=O)c1ccc(OCC(O)CNCc2ccc3c(c2)OCO3)cc1 (centres undefined)
- inhibition (Cryptosporidium hominis [1]): 55%

SMILES: OC(CNCc1ccc2c(c1)OCO2)COc1ccc(Cl)c(Cl)c1 (centres undefined)
- inhibition (Cryptosporidium hominis [1]): 83%
- inhibition (Cryptosporidium hominis [3]): 60%

SMILES: OC(CNCc1ccc2c(c1)OCO2)CSc1cccs1 (centres undefined)
- inhibition (Cryptosporidium hominis [1]): 43%
